Reference: BindingDB's records for doi:10.1016/j.bmcl.2007.12.018 (Novartis Institute For Biomedical Research, 2008)

Target: RAC-alpha serine/threonine-protein kinase (Homo sapiens, UniProt P31749)
Test: Inhibition of phosphorylation of T308-PKB in human U87MG cells by ELISA
Method in brief: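 Cell capture ELISA for phospho-T308 PKB in U87MG cells; IC50 determined.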

Chain of RAC-alpha serine/threonine-protein kinase (P31749 whole entry): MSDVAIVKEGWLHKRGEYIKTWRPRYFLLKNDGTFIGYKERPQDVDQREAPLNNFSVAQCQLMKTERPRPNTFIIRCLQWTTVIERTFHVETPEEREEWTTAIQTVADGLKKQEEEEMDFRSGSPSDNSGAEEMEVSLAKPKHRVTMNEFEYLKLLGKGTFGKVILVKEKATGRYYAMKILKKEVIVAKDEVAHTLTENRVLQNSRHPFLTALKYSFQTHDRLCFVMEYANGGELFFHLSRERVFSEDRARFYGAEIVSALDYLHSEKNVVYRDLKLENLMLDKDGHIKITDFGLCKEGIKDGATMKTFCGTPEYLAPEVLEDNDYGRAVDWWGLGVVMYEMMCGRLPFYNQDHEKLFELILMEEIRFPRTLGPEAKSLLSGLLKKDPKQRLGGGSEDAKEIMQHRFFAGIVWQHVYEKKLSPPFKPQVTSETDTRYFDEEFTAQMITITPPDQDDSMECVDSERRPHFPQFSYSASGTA

Compound | IC50
Cn1c(=O)n(-c2ccc(C(C)(C)C#N)cc2)c2c3cc(C#Cc4cccnc4)ccc3ncc21 | 0.033 µM
Cc1nc2cnc3ccc(C#Cc4cccnc4)cc3c2n1-c1ccc(C(C)C#N)cc1 (centres undefined) | 0.045 µM
Cc1nc2cnc3ccc(C#Cc4cccnc4)cc3c2n1-c1ccc(CC#N)cc1 | 0.077 µM
CCc1nc2cnc3ccc(C#Cc4cccnc4)cc3c2n1-c1ccc(CC#N)cc1 | 0.138 µM
